Screening results as filed in PubChem.
Ba/F3 V617F tox – reduced viability of JAK2V617F-dependent Ba/F3 cells, primary screen, JAK2V617F inhibitor project, cell-based, Ba/F3 EpoR-JAK2V617F, luminescence. actives 1.1% (n = 220,000). inhibition, % at 5.6 µM. AID 1446, 2008. ATP luminescence;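 active = inhibition above the campaign mean plus 3 SD over all tested compounds, cut at about 24% in these data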;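 also: cytokine-independent growth of Ba/F3 cells driven by EpoR plus mutant JAK2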
Lmaj promast – Leishmania major promastigote growth inhibition, primary screen. inhibition, % at 10 µM. Leishmania major promastigotes, resazurin fluorescence viability. actives 9% (n = 200,000); in the data active = inhibition above about 50%;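 also: promastigotes grown with compound for 44 hours at 28 °C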
b-catenin transl – modulators of beta-catenin nuclear translocation, primary screen, imaging, HeLa cells, immunofluorescence, high-content; nuclear translocation activity, % at 5 µM; actives 0.3% (n = 190,000); AID 1665, 2009;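 active = nuclear translocation activity above 50% at 5 µM, with a well cell count of 50 or more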;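 also: per-cell ratio of nuclear to cytoplasmic median beta-catenin stain intensity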
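test system = HeLa cells, endogenous beta-catenin | dosing = single 5 µM dose plus 0.02–20 µM confirmation series | times = compound treatment 24 h, 37°C, 5% CO2 | technique = beta-catenin immunofluorescence imaging with DAPI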
BaF3 tox – parental Ba/F3 cell viability inhibition, counter-screen for JAK2V617F inhibitor project, murine pro-B, CellTiter-Glo luminescence; inhibition, % at 5.6 µM; CellTiter-Glo ATP luminescence; actives 1.1% (n = 220,000); AID 1486, 2009;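 active = inhibition above a per-campaign cutoff, the mean inhibition of all tested compounds plus 3 SD, cut at about 27% in these data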
MT stabilize HCS – microtubule stabilizers in HeLa cells, primary screen, imaging, high-content imaging. HeLa tubulin immunostaining HCS, 24 h; share of cells brighter than vehicle mean+2SD. % tubulin-high responders, % at 10 µM. actives 0.83% (n = 200,000). AID 2205, 2009;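 active = plate Z-score above 3 for both tubulin-high and condensed-nucleus cell shares, with cell loss under 80%, at 10 µM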;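 also: anti alpha tubulin signal scored within the nucleus-defined area of each cell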
APP transl inh – inhibitors of APP translation via 5'UTR reporter, primary screen, APP 5'UTR luciferase, SH-SY5Y cells; SH-SY5Y APP 5'UTR-luciferase reporter, luminescence; inhibition, % at 2 µM; actives 0.82% (n = 190,000);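 active = inhibition above a set limit, derived from the sample mean plus 3 SD, cut at about 45% in these data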
Hits are given with their value. Shown are actives, neighbours in structure and some others; about 9.6% of the full set was active somewhere.

O=C(CNC(=S)NC(=O)c1ccco1)c1ccccc1 was read as Ba/F3 V617F tox inactive, Lmaj promast inactive, b-catenin transl inactive, BaF3 tox inactive, MT stabilize HCS inactive and APP transl inh inactive.
For Cc1ccc(C)c(NC(=S)NC2CC3CCC(C2)N3Cc2ccco2)c1 (stereo not drawn) the results were Ba/F3 V617F tox inactive, Lmaj promast inactive, b-catenin transl inactive, BaF3 tox inactive, MT stabilize HCS inactive and APP transl inh inactive.
Screening CN1CCN(/N=C/c2ccc(N(C)c3ccccc3)cc2)CC1 returned Ba/F3 V617F tox inactive, Lmaj promast 83, b-catenin transl inactive, BaF3 tox inactive, MT stabilize HCS inactive and APP transl inh inactive.
O=C(Nc1cccc2oc(=O)ccc12)c1ccc([N+](=O)[O-])cc1[N+](=O)[O-] was read as Ba/F3 V617F tox inactive, Lmaj promast 97, BaF3 tox inactive, MT stabilize HCS inactive and APP transl inh inactive.
`c1ccc(COC(CN2CCCCCC2)CN2CCCCCC2)cc1` gave Ba/F3 V617F tox inactive, b-catenin transl inactive and BaF3 tox inactive.
Screening Cc1ccc(C(C)(C)C)c(OCCOCCN2CCCC2)c1 returned Ba/F3 V617F tox inactive, Lmaj promast 96, b-catenin transl inactive, BaF3 tox inactive, MT stabilize HCS inactive and APP transl inh inactive.
Screening O=C(N/N=C/c1ccc(-c2cccc(C(F)(F)F)c2)o1)c1ccccc1O returned Ba/F3 V617F tox inactive, Lmaj promast 98, BaF3 tox inactive, MT stabilize HCS inactive and APP transl inh inactive.
Screening CC(C)[C@H](NC(=O)c1ccccc1)C(=O)OCC(=O)NCCc1ccc(F)cc1 returned Ba/F3 V617F tox inactive, Lmaj promast inactive, b-catenin transl inactive, BaF3 tox inactive, MT stabilize HCS inactive and APP transl inh inactive.
Cc1ccc(NC(CNS(=O)(=O)c2ccc(Cl)cc2)c2ccccc2)cc1 (stereo not drawn) was read as Ba/F3 V617F tox inactive, Lmaj promast 53.5, b-catenin transl inactive, BaF3 tox inactive, MT stabilize HCS inactive and APP transl inh inactive.
`NS(=O)(=O)c1ccc(CCNC(=O)/C=C/c2ccc([N+](=O)[O-])cc2)cc1` gave Ba/F3 V617F tox inactive, Lmaj promast inactive, b-catenin transl inactive, BaF3 tox inactive, MT stabilize HCS inactive and APP transl inh inactive.
Screening CCc1cccc(C)c1NC(=S)N(CCCN1CCOCC1)Cc1cccnc1 returned Ba/F3 V617F tox inactive, Lmaj promast inactive, BaF3 tox inactive, MT stabilize HCS inactive and APP transl inh inactive.
Screening C/C(Cc1ccccc1)=N\NC(=O)CNC(=O)/C=C\c1ccccc1 returned Ba/F3 V617F tox inactive, b-catenin transl inactive and BaF3 tox inactive.
Fc1cccc(Cl)c1Cn1nnc(-c2ccc(N3CCOCC3)cc2)n1 was read as Ba/F3 V617F tox inactive, Lmaj promast inactive, b-catenin transl inactive, BaF3 tox inactive, MT stabilize HCS inactive and APP transl inh inactive.
For Cn1c(=S)[nH]c(=O)c2ncc(=O)[nH]c21 the results were Ba/F3 V617F tox inactive, Lmaj promast inactive, b-catenin transl inactive, BaF3 tox inactive, MT stabilize HCS inactive and APP transl inh inactive.
`COc1cc(CNCc2ccncc2)cc(Br)c1OCc1ccccc1F` gave Ba/F3 V617F tox inactive, Lmaj promast 98, b-catenin transl inactive, BaF3 tox inactive, MT stabilize HCS inactive and APP transl inh inactive.
Nc1c(-c2ccccc2)c(CSc2nc3ccccc3[nH]2)nn1-c1ccc(Cl)cc1 was read as Ba/F3 V617F tox inactive, Lmaj promast 96.9, b-catenin transl inactive, BaF3 tox inactive, MT stabilize HCS inactive and APP transl inh inactive.
O=C1C2C(C(=O)N1/N=C/c1ccc([N+](=O)[O-])o1)C1C=CC2C12CC2 (stereo not drawn) was read as Ba/F3 V617F tox inactive, Lmaj promast 89.9, b-catenin transl inactive, BaF3 tox inactive, MT stabilize HCS inactive and APP transl inh inactive.
Screening Cc1ccc(C)c(NC(=O)C2=CCN(S(=O)(=O)c3ccc(F)cc3)CC2)c1 returned Ba/F3 V617F tox inactive, Lmaj promast inactive, b-catenin transl inactive, BaF3 tox inactive, MT stabilize HCS inactive and APP transl inh inactive.
`Cc1ccc(-n2nc3ccc(NC(=S)NC(=O)/C=C/c4ccco4)cc3n2)cc1` gave Ba/F3 V617F tox inactive, Lmaj promast inactive, b-catenin transl inactive, BaF3 tox inactive, MT stabilize HCS inactive and APP transl inh inactive.
For COC(=O)c1ccc(NC(=S)N(Cc2cccnc2)Cc2ccco2)cc1 the results were Ba/F3 V617F tox inactive, Lmaj promast 100, b-catenin transl inactive, BaF3 tox inactive, MT stabilize HCS inactive and APP transl inh inactive.
`Oc1ccccc1/C=N/Nc1nccnc1Cl` gave Ba/F3 V617F tox inactive, Lmaj promast 98, BaF3 tox inactive, MT stabilize HCS inactive and APP transl inh inactive.
COCC(C)NC(=O)/C=C/c1ccc(OC)cc1 (stereo not drawn) was read as Ba/F3 V617F tox inactive, Lmaj promast inactive, b-catenin transl inactive, BaF3 tox inactive, MT stabilize HCS inactive and APP transl inh inactive.
For CCOc1ccccc1CN1CCN(Cc2cc3ccccc3[nH]2)CC1CCO (stereo not drawn) the results were Ba/F3 V617F tox inactive, Lmaj promast inactive, b-catenin transl inactive, BaF3 tox inactive, MT stabilize HCS inactive and APP transl inh inactive.
`COc1ccc(C(=O)NCc2nnc(SCC(=O)Nc3nc4ccccc4s3)o2)cc1` gave Ba/F3 V617F tox inactive, Lmaj promast inactive, b-catenin transl inactive, BaF3 tox inactive, MT stabilize HCS inactive and APP transl inh inactive.
Nc1[nH]n2c(=O)cc(-c3ccccc3)nc2c1N=Nc1ccc(S(N)(=O)=O)cc1 was read as Ba/F3 V617F tox inactive, Lmaj promast inactive, b-catenin transl inactive, BaF3 tox inactive, MT stabilize HCS inactive and APP transl inh inactive.
For COC(=O)C1=C(C)NC2=C(C(=O)CC(C)(C)C2)C1c1cn(Cc2ccc(Br)cc2)nc1-c1ccccc1 (stereo not drawn) the results were Ba/F3 V617F tox inactive, Lmaj promast 99.3, b-catenin transl inactive, BaF3 tox inactive, MT stabilize HCS inactive and APP transl inh inactive.
`CC(C)c1ccccc1NC(=S)NC(C)c1ccccc1` (stereo not drawn) gave Ba/F3 V617F tox inactive, Lmaj promast 97, b-catenin transl inactive, BaF3 tox inactive, MT stabilize HCS inactive and APP transl inh inactive.
Screening COc1cc(CN2CCN(c3ccccc3C)CC2)cc([N+](=O)[O-])c1O returned Ba/F3 V617F tox inactive, Lmaj promast inactive, b-catenin transl inactive, BaF3 tox inactive, MT stabilize HCS inactive and APP transl inh inactive.
For Cc1ccc(NC(=O)C2(c3ccccc3)CC2(Cl)Cl)cc1C (stereo not drawn) the results were Ba/F3 V617F tox inactive, Lmaj promast 67, b-catenin transl inactive, BaF3 tox inactive, MT stabilize HCS inactive and APP transl inh inactive.
